This is an account of results in paper PMC4633020 (Journal of medicinal chemistry, 2015).

In brackets after ≈: the same amount, converted by molar mass. Entries after “also recorded” stand apart in the source; their conditions may differ.

In one data set the test system is E. faecium NCTC 7171. Description: MIC, broth microdilution. In kind it is cell-based, Enterococcus faecium. Particulars: Enterococcus faecium, NCTC7171, E. faecium NCTC 7171.
Data set [1] has as its system other bacteria in the ESKAPE panel. Description: Antibacterial screening against the ESKAPE panel. In kind it is cell-based. Particulars: result in words.
A short description of data set [2]: In vitro metabolic stability in human liver S9. The class given is in vitro ADME. Particulars: calculated from in vitro half-life in human liver S9.
The target of another data set is PBP2a of S. aureus (Staphylococcus aureus, UniProt P07944). The data set is described as follows: BOCILLIN FL binding assay for PBP2a. To be noted: at concentrations of up to 100 μg/mL.
Another data set has as its system PBP5fm of E. faecium. Description: BOCILLIN FL binding assay for PBP5fm. Particulars: at up to 100 μg/mL. Put shortly:
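Recombinant PBP5 (aa 34-678, E. faecium D63r) carried an N-terminal His-tag, was expressed in E. coli BL21(DE3), and was purified by anion exchange then metal chelate column. Enzyme (40 μM final) was preincubated with test compound in 25 mM Hepes, 1 M NaCl, pH 7.0 at 37 °C. BOCILLIN FL (30 μM final) was then added, with incubations of 20 min. Labelling was read by 12% SDS-PAGE fluorescence scan and band quantitation against a no-inhibitor control.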

The subject of data set [3] is PBPs in the E. faecium membrane fractions. The data set is described as follows: PBP inhibition in E. faecium membrane fractions. The class given is binding. Particulars: data less clear due to low PBP copy numbers.
In the next data set the test system is E. faecium NCTC7171. Description: Macromolecular synthesis assays. In kind it is cell-based, Enterococcus faecium. Particulars: 2 × MIC (8 μg/mL), 120 min.
In the next data set the test system is transcription. The data set is described as follows: In vitro transcription assay. In kind it is biochemical. Particulars: T7 transcription kit.
The test system of data set [4] is transcription and translation (β-galactosidase expression). The data set is described as follows: Tandem in vitro transcription and translation assay. In kind it is biochemical, Escherichia coli. Particulars: E. coli S30 extract.
The nature of the next data set: Hemolysis assay. Particulars: red blood cells.
In another data set the test system is E. faecium ATCC BAA 2127. Description: MIC, additional E. faecium strains. In kind it is cell-based. Particulars: Enterococcus faecium, BAA2127.
The test system of data set [5] is E. faecium 119-39A (Van S). Description: MIC, additional E. faecium strains. In kind it is cell-based. Particulars: Enterococcus faecium.
Another data set deals with E. faecium C9. The data set is described as follows: MIC, additional E. faecium strains. The class given is cell-based. To be noted: Enterococcus faecium.

PBP2a of S. aureus, sequence (P07944 whole entry): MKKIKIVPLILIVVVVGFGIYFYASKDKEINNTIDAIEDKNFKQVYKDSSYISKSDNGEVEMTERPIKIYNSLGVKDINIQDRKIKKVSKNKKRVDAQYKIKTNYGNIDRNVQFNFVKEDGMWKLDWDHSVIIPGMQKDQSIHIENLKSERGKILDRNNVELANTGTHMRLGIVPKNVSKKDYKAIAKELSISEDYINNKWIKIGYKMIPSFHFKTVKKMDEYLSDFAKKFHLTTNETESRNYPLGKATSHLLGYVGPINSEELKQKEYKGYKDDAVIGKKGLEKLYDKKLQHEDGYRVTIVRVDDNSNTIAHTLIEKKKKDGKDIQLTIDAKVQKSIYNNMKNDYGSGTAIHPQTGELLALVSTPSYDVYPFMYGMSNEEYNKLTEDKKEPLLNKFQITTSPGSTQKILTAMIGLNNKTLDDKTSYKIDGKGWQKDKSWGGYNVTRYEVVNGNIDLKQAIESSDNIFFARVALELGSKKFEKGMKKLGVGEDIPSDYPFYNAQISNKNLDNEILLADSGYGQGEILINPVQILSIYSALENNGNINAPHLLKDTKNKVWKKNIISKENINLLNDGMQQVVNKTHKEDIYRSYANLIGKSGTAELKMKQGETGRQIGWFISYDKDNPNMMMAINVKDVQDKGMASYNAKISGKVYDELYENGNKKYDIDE

`CC1=C(C(N)=O)C(c2ccc(C(C)C)cc2)n2nc(SCc3ccccc3)nc2N1` (stereo not drawn) [Compound 1, 2-(Benzylthio)-7-(4-isopropylphenyl)-5-methyl-4,7-dihydro-[1,2,4]triazolo[1,5-a]pyrimidine-6-carboxamide]: the MIC (commonly the lowest concentration that inhibits growth of the organism) against E. faecium NCTC 7171 is not above 8 mg/L. Moreover, in data set [1], the “antibacterial activity against the other bacteria in the ESKAPE panel” value is reported as “No antibacterial activity”. Besides, in data set [2], the Apparent intrinsic clearance was 11.1 mLmin^−1kg^−1. For the same compound, the “inhibition of recombinant PBP2a” value on PBP2a of S. aureus was “no inhibition; also recorded: did not inhibit”. For the same compound, in the data set with PBP5fm of E. faecium, the “inhibition of PBP5fm” value is reported as “no inhibition; also recorded: did not inhibit”. Further, the “inhibition of PBPs in E. faecium membranes” value in data set [3] is on record as “did not inhibit”.

The compound `CC1=C(C(N)=O)C(c2ccc(N(C)C)cc2)n2nc(SCc3ccccc3)nc2N1` (stereo not drawn) [Compound 16, 2-(Benzylthio)-7-(4-dimethylaminophenyl)-5-methyl-4,7-dihydro[1,2,4]triazolo[1,5-a]pyrimidine-6-carboxamide] had an MIC with E. faecium NCTC 7171 not above 8 mg/L. Besides, the Apparent intrinsic clearance in data set [2] is reported as less than 10.4 mLmin^−1kg^−1. For the same compound, in the data set on E. faecium NCTC7171 (D-[2,3-3H]-alanine incorporation), the “inhibition of peptidoglycan biosynthesis” value is recorded as “notable inhibition”. The “inhibition of translation (protein synthesis)” value with E. faecium NCTC7171 (L-[4,5-3H]-leucine incorporation) is reported as “did not inhibit”. Further, in the data set with E. faecium NCTC7171 ([5,6-3H]-uridine incorporation), the “inhibition of transcription (RNA synthesis)” value is on record as “did not inhibit”. Moreover, in the data set with E. faecium NCTC7171 ([methyl-3H]-thymidine incorporation), the “inhibition of replication (DNA synthesis)” value is “did not inhibit”. Moreover, in the data set with transcription, the “effect on in vitro transcription” value is given as “did not show any effect”. Also, in data set [4], the “effect on in vitro transcription and translation” value is reported as “did not show any effect”. The same compound gave a hemolysis at 64 μg/mL in the data set “Hemolysis assay” of 1 to 2%.

On to `CN[C@H](CC(C)C)C(=O)N[C@H]1C(=O)N[C@@H](CC(N)=O)C(=O)N[C@H]2C(=O)N[C@H]3C(=O)N[C@H](C(=O)N[C@H](C(=O)O)c4cc(O)cc(O)c4-c4cc3ccc4O)[C@H](O)c3ccc(c(Cl)c3)Oc3cc2cc(c3O[C@@H]2O[C@H](CO)[C@@H](O)[C@H](O)[C@H]2O[C@H]2C[C@](C)(N)[C@H](O)[C@H](C)O2)Oc2ccc(cc2Cl)[C@H]1O` [vancomycin], for which the results for the minimum inhibitory concentration (MIC) (against E. faecium ATCC BAA 2127; in [5]; against E. faecium C9) were 1 mg/L (≈ 0.69 µM), 0.5 mg/L (≈ 0.345 µM) and 2 mg/L (≈ 1.38 µM), respectively.
